Screening results (PubChem BioAssay)
The list is not random: actives were taken first. Their share in the collection is about 2.1%.
CHRM5 PAM = human M5 muscarinic receptor positive allosteric modulators, primary screen, CHO-K1 cells, Fluo-8 calcium fluorescence. CHO-K1 hM5, ACh EC20 PAM; 0% = ACh EC20, 100% = ACh EC100. activation, % at 3 µM. Muscarinic acetylcholine receptor M5 (Homo sapiens), P08912. actives 0.3% (n = 360,000). AID 624038, 2012;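 active = activation above the run cutoff, the mean activation of all test compounds plus 3 SD, cut at about 18% in these data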
Target sequence (P08912 whole entry, looked up): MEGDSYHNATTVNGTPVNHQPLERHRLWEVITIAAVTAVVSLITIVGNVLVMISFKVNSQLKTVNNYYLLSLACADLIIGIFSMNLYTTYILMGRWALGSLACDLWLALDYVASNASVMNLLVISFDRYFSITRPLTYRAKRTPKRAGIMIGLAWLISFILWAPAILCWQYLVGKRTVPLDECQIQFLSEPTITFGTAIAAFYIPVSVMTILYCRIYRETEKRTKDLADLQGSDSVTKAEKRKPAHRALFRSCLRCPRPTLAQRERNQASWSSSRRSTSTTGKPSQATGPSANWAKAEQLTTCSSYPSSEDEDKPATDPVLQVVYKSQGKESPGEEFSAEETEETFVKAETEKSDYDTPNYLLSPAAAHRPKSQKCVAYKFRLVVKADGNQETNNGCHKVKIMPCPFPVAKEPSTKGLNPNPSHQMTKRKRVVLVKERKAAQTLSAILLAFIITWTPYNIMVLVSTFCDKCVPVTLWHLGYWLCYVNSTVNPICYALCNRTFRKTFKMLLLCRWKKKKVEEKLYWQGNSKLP
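Replicates: One well per compound, no replicates | System: Human M5 receptor in CHO-K1 cells | Benchmarks: Low control EC20 acetylcholine (0%), high control EC100 acetylcholine (100%) | Probe or stimulus: Acetylcholine, EC20 level | Times: Fluo-8 loading 80 min at 37 °C plus 30 min room temperature | Signal: Intracellular calcium via Fluo-8 fluorescence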
M5 antag = human M5 muscarinic receptor antagonists, primary screen, CHO cells, Fluo-8 calcium fluorescence | CHO-hM5 cells, ACh EC80 | inhibition, % at 3 µM | actives 0.59% (n = 360,000);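 active = inhibition above a per-plate cutoff, the mean of that plate's test compounds plus 3 SD, cut at about 27% in these data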
CHRM1 antagonist = human M1 muscarinic receptor antagonists, primary screen, CHO-K1 cells, Fluo-8 calcium fluorescence, 1536-well; inhibition, % at 3 µM; AID 588852, 2011; CHO-K1 hM1, ACh EC80 antagonist; Muscarinic acetylcholine receptor M1 (Homo sapiens), P11229; actives 1.3% (n = 360,000);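 active = percent inhibition above its own plate's cutoff, namely the mean of that plate's compound wells plus 3 SD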;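 note: peak over basal fluorescence ratio during 140 s after agonist addition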
CHRM5 agonist = human M5 muscarinic receptor agonists, primary screen, CHO-K1 cells, Fluo-8 calcium fluorescence; CHO-K1 hM5 cells; 0% DMSO wells, 100% maximal acetylcholine response; activation, % at 3 µM; actives 0.19% (n = 360,000); AID 624037, 2012;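 active = activation above the run's mean over test compounds plus 3 SD, cut at about 23% in these data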;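 note: signal is peak over basal fluorescence ratio across the kinetic read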
M1 ag = human M1 muscarinic receptor agonists, primary screen, Fluo-8 calcium fluorescence, CHO-K1 cells, HTS; CHO-K1 hM1, agonist mode; 0% DMSO, 100% acetylcholine EC100; activation, % at 3 µM; actives 0.33% (n = 360,000); AID 588814, 2011;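 active = activation above the run's mean compound activation plus 3 SD, cut at about 16% in these data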;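 note: peak over basal fluorescence ratio within a 140 s kinetic read after compound addition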
M1 PAM = human M1 muscarinic receptor positive allosteric modulators, primary screen, CHO-K1 cells, Fluo-8 calcium fluorescence, 1536-well; Muscarinic acetylcholine receptor M1 (Homo sapiens), P11229; CHO-K1 hM1, ACh EC20; 0% = ACh EC20, 100% = maximal ACh; activation, % at 3 µM; actives 0.088% (n = 360,000); AID 588819, 2011; in the data active = activation above about 19%, passing the limit was not always enough
Each line names hits and unclear results; the compound was inactive in the other large screens.

O=C(Nc1ccc(N2CCOCC2)cc1)c1cccc(S(=O)(=O)N2CCCCC2)c1	none
COc1ccccc1NS(=O)(=O)c1cc(NC(=O)c2ccc(Cl)nc2)ccc1Cl	CHRM1 antagonist 28
O=C(NC(NNc1ccc([N+](=O)[O-])cc1)(C(F)(F)F)C(F)(F)F)c1ccccc1Cl	none
COC(=O)Nc1ccc(S(=O)(=O)N2CCCC(C(=O)N3CCC(C)CC3)C2)cc1 (configuration not stated)	none
O=C(c1ccccc1)c1ccc2ccccc2c1	none
COc1ccc(CCN2C(=S)N(C)C(=O)C2CC(=O)Nc2ccc(OC)cc2)cc1 (configuration not stated)	none
O=C(Nc1ncc(S(=O)(=O)c2ccc([N+](=O)[O-])cc2)s1)c1ccccc1F	CHRM1 antagonist 32, M1 ag 30
Oc1cc(O)cc(/C=C/c2ccc(O)c(O)c2)c1	M1 ag 27
CN1CCC(OC(=O)c2ccco2)CC1	none
CC(=O)NCC(=O)OC(C)C(=O)Nc1ccc(C(C)=O)cc1 (configuration not stated)	CHRM5 PAM 25.1
OCCC1CN(Cc2c(F)cccc2Cl)CCN1C1CCCC1 (configuration not stated)	CHRM1 antagonist 56.7
CCCNCc1cc(Br)ccc1OCC(=O)NCCc1ccccc1	none
NC(=O)CSc1nnc(NC(=O)c2ccc(S(=O)(=O)N3CCOCC3)cc2)s1	none
COc1cccc(-c2csc(N3CCN(C(=O)Nc4ccc(Cl)cc4)CC3)n2)c1	M5 antag 28
CCC(=O)Nc1ccc(NC(=O)CSc2nc3c(c(=O)n(C)c(=O)n3C)n2CC)cc1	none
O=C(COc1ccc(S(=O)(=O)N2CCOCC2)cc1)NCCc1ccc(Cl)cc1	none
O=C(Nc1nnc(-c2ccccc2Cl)o1)c1nc2ccccc2s1	CHRM5 agonist 65.1, M1 ag 73.8
N#CCCn1cc(/C=N/O)c(-c2cccc([N+](=O)[O-])c2)n1	M5 antag 46.8
O=C(CNCCO)N1N=C(c2cccs2)CC1c1cccs1 (configuration not stated)	none
COc1cc(/C=C2\SC(=S)N(NC(=O)c3ccc(O)c(OC)c3)C2=O)ccc1O	CHRM5 agonist 25.0, M1 ag 26.8
COc1ccc(CCN2C(=O)CSC2=Nc2ccc(C(C)C)cc2)cc1OC	M5 antag 35.3, CHRM1 antagonist 40.7
CC(Oc1ccc(Br)cc1)C(=O)Nc1nnc(C2CC2)s1 (configuration not stated)	M1 ag 17.8
COc1ccc2c(c1)c(=O)oc1c(C)c(OCc3cc(C(=O)O)oc3C)ccc12	none
Cc1cc(/C=C(\C#N)C(=O)NCc2ccco2)c(C)n1-c1cccnc1	none
Nc1nc2c(nnn2C2CC(O)C(CO)O2)c(=O)[nH]1 (configuration not stated)	none
CCCn1c(-c2ccncc2)n[nH]c1=S	CHRM5 PAM 22
Fc1ccc(-n2nnnc2-c2cnc(-c3cccs3)nc2C(F)(F)F)cc1	M5 antag 47, CHRM1 antagonist 57
O=C(O)c1cccc(-n2c(-c3cnccn3)n[nH]c2=S)c1	CHRM5 PAM 18.3
CC(=O)C1=C(O)C(=O)N(Cc2ccccc2)C1c1cccs1 (configuration not stated)	none
COc1cccc(C2C(C(=O)c3cccs3)=C(O)C(=O)N2c2cc(C)on2)c1 (configuration not stated)	CHRM5 PAM 26.3
CSc1cccc(CN2CCCC(CNC(=O)c3ccco3)C2)c1 (configuration not stated)	none
O=C(O)/C=C/C(=O)NCc1ccccn1	CHRM5 PAM 21
Cc1ccc(S(=O)(=O)N2CCC(C(=O)OCCOc3ccccc3)CC2)cc1C	CHRM1 antagonist 19
CCc1nc2ccc(C(=O)Nc3ccc(OC)c(OC)c3)cn2c1N(CCC(C)C)CCN(C)C	M1 ag 18.2
Cn1ccc(C(=O)Nc2sc3c(c2C(N)=O)CCCCC3)n1	none
Oc1ccc(C23CCCC2C2(CCCC2)c2ccc(O)cc2O3)c(O)c1 (configuration not stated)	CHRM1 antagonist 38, M1 ag 40
CC(C)(C)c1ccc(-c2cc(C(=O)NNC(=O)Nc3ccccc3)c3ccccc3n2)cc1	none
CCCNC(=O)N(C)C[C@H]1Oc2ncc(C#CCc3ccccc3)cc2C(=O)N([C@H](C)CO)C[C@H]1C	none
CCc1ccc(OCCCC(=O)NCc2ccco2)cc1	none
COc1cc2[nH]c(=O)n(CCC(=O)N3CC=C(c4ccccc4)CC3)c(=O)c2cc1OC	none
COc1ccc(NC(=O)NS(=O)(=O)c2ccc(C)cc2)c(OC)c1	none
CCc1nc2ccccc2c(=O)n1/N=C/c1ccc(Cl)cc1	none
CCN(CC)S(=O)(=O)c1ccc(NS(=O)(=O)c2cccc(C)c2)cc1	none
O=C(CC1(O)CCCCC1)OC1CCCC1	none
Cc1sc2nc(CSCC(=O)N(CCC#N)c3ccccc3F)[nH]c(=O)c2c1C	none
O=C(CCC1CCN(Cc2ccccc2Cl)CC1)NC1CC1	none
CCNc1nc(CN2CCOCC2)nc2sc3c(c12)CCC3	none
CCN(CC)S(=O)(=O)c1ccc(C)c(NC(=O)CNc2cccc(S(=O)(=O)N3CCOCC3)c2)c1	none
Cc1c(NC(=O)C(=O)/C=C(\O)c2ccc(Br)cc2)c(=O)n(-c2ccccc2)n1C	none
COC(=O)c1oc2nc(C)cc(C)c2c1N	none
Cc1ccc(S(=O)(=O)N2CCCCC2)cc1	none
O=C(COC(=O)C1CC2C=CC1C2)Nc1cccc(S(=O)(=O)N2CCCCC2)c1 (configuration not stated)	none
O=C1CC(Cc2ccccc2)C(=O)N1c1ncccn1 (configuration not stated)	none
O=C(NCc1ccon1)C1CCC(=O)N(CCc2ccc(Cl)cc2)C1 (configuration not stated)	CHRM5 PAM 21.2
O=C(COc1ccccc1)Nc1nc2cc3c(cc2s1)OCO3	M5 antag 26.9
O=c1cccc(-c2ccccc2)[nH]1	CHRM5 PAM 30
CCOC(=O)C1CCCN(C(=O)CCn2nc(-c3ccccc3)ccc2=O)C1 (configuration not stated)	none
CCN1CCCC1CNCc1ccccc1OCc1ccc(F)cc1 (configuration not stated)	CHRM1 antagonist 31.7
